Diaph inh CS – diaphorase inhibitors and chemical oxidizers, primary screen, counter-screen for diaphorase-coupled primary assays, biochemical, uHTS, resorufin fluorescence; diaphorase resazurin-to-resorufin fluorescence, NADH, 16 min; bacterial (C. kluyveri) enzyme, not human; inhibition, % at 20 µM; 0.69% of 190,000 active;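 active means primary screen inhibition at 20 µM above a set limit, cut at about 50% in these data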;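 further: plate controls were DMSO with full reaction for no effect and wells lacking NADH for full effect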
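Assay system: diaphorase enzyme from Clostridium kluyveri. Quantity: enzyme working solution with 0.14 U/mL diaphorase. Schedule: reaction incubation of 16 min at room temperature. Technique: resorufin fluorescence, excitation 544 nm, emission 590 nm. Controls: No-NADH positive control and DMSO neutral control.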
Diaphorase act – compounds boosting diaphorase resazurin reduction – biochemical, uHTS, resorufin fluorescence, counter-screen for diaphorase-coupled primary assays, primary screen | 0.005% of 190,000 active | Diaphorase/resazurin coupled assay, 16 min; active compounds read high; 1 = vehicle wells, 0 = NADH-free wells | activation factor at 20 µM;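 active means diaphorase activity raised at least twofold by the compound at 20 µM; inactive means activation factor below 2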
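Material: bacterial diaphorase enzyme (C. kluyveri); amount: enzyme 0.07 U/mL final; reagent: NADH substrate 0.114 mM plus resazurin dye 0.1 mM, final; doses: single compound dose of 20 µM, 1% DMSO final; timing: 16 min enzyme reaction, ambient temperature; measured by: fluorescence of resorufin, 544 nm excitation, 590 nm emission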
WT yeast gro inh – growth inhibition of WT strain, primary screen, mitochondrial fusion inhibitor project, WT and mutant strains, chemical genetic. mitochondrial fusion phenotypic screen. inhibition, % at 10 µM. 2.1% of 190,000 active. AID 1362, 2008; in the data active means inhibition above about 58%; tested in S. cerevisiae
ROMK primary – ROMK potassium channel modulators, primary screen, cell-based, thallium flux, MLSMR library; Tet-inducible ROMK, thallium flux fluorescence; actives lie on both sides; B-score at 10 µM; 2% of 130,000 active; AID 1918, 2009;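 active means signal ratio slope over the read window, or its plate-corrected B-score, at least 3 SD from the plate mean, either direction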;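 further: B-score of the F/F0 ratio slope over 7 to 12 s after thallium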
Cl transport mod – KCC2 cotransporter modulators, thallium flux, primary screen, cell-based, HEK293 KCC2, FluoZin-2 fluorescence, MLSMR | Solute carrier family 12 member 5 (Homo sapiens), Q9H2X9 | KCC2 cells, thallium flux FluoZin-2 fluorescence | B-score of Tl+ flux slope (higher = more flux/activation; lower = inhibition) at 10 µM | 2.2% of 190,000 active;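 active means thallium flux slope and its plate-corrected score both differing from the plate sample mean at a set confidence after two filtering rounds, in either direction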;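 further: slope of fluorescence scaled to starting intensity during 10 to 20 s after thallium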
L major viab – Leishmania major promastigote growth inhibition, primary screen; Leishmania major promastigotes, resazurin fluorescence viability; inhibition, % at 10 µM; 9% of 200,000 active; AID 1063, 2008; in the data active means inhibition above about 50%;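 further: promastigotes grown with compound for 44 hours at 28 °C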
* hit, by the source's call; i = inactive; . = no result shown. This is a sample that favours compounds with a hit; in the whole collection about 12% have one here.

SMILES	Diaph inh CS	Diaphorase act	WT yeast gro inh	ROMK primary	Cl transport mod	L major viab
COCC(C)N=C1NN=C(c2cc(C)n(Cc3ccccc3Cl)c2C)CS1 (stereo not given)	10.3	0.9	44.3	-0.233	0.718	63.8*
CNC(=O)c1[nH]cnc1C(=O)Nc1ccccn1	-19.8	1.2	-12.2	2.35	0.581	-0.2
O=[N+]([O-])c1ccc(-c2nnc(-c3ccccc3)c(N3CCOCC3)n2)cc1	17.7	0.8	-0.8	0.13	.	-6.4
CC(=O)OCCNc1cc(SCc2ccco2)c2nonc2c1[N+](=O)[O-]	76.9*	0.2	6.6	-1	0.162	32.6
CCCn1c(=N)n(CCOc2ccc(OC)cc2)c2ccccc21	16.4	0.8	-10.0	.	0.759	94.0*
C=CCNCCCCOc1ccc(Br)cc1C	9.8	0.9	2.9	-1.56	0.594	98.6*
Cc1ccc(S(=O)(=O)NC2=C(N3CCN(c4ccccc4F)CC3)C(=O)c3ccccc3C2=O)cc1	22.6	0.8	54.4	.	.	96.2*
CN(C)c1cccc2c(C=C(C#N)C#N)ccc(N(C)C)c12	61.5*	0.4	7.2	.	0.0653	2.7
CC(=O)Nc1ccc(NC(=O)CN(c2cc(Cl)ccc2Cl)S(C)(=O)=O)cc1	12.8	0.9	-0.7	-1.27	1.13	-1.5
Cc1cccc2sc(NC(=O)C3CCN(S(=O)(=O)c4cc([N+](=O)[O-])ccc4Cl)CC3)nc12	36.8	0.6	-4.8	.	-0.285	90.3*
COc1ccc(NC(=O)CN(c2ccccc2)S(=O)(=O)N(C)C)cc1Cl	68.4*	0.3	11.5	-0.0152	-0.237	9.1
COc1ccc(NS(=O)(=O)c2cc(C(=O)O)ccc2C)cc1	3.2	1	58.6*	.	0.641	1.5
O=C(CCSCc1cccc(Cl)c1)NCCc1ccc(Cl)cc1	30.2	0.7	14.6	.	-0.947	-2.7
Cc1cc(NC(=S)NC(=O)/C=C/c2ccc(S(=O)(=O)N3CCOCC3)cc2)ccc1Br	16.7	0.8	9.3	0.0193	1.23	44.8
CCOC(=O)C1=c2/c(=C/c3ccccc3OC)c(N)c(C#N)n2C(=O)C(c2ccccc2OC)S1 (stereo not given)	12.6	0.9	9.7	0.767	.	-1.0
COc1ccc(C(=O)CSc2nc3ccccc3n2CC(=O)c2ccccc2)cc1	35.0	0.7	23.2	.	0.215	22.4
COc1ccc(C(=O)NCC(=O)OCC(=O)N2CCC(C)CC2)cc1OC	5.4	0.9	-12.4	0.857	-0.417	-13.1
COc1ccc(NC(=O)CC2S/C(=N\c3nccs3)N(C)C2=O)cc1 (stereo not given)	20.2	0.8	3.1	0.51	-0.0312	-4.3
COc1ccc(C(=O)NCc2ccc3c(c2)OCO3)cc1S(=O)(=O)NCc1ccc(Cl)cc1	0.0	1	-2.5	-0.662	0.503	61.5*
CCOc1ccc2c3c(c(=O)oc2c1OCC)CCCC3	13.8	0.9	22.6	.	-1.01	5.8
O=C(/C=C/c1ccccc1)c1ccccc1	6.7	0.9	-1.9	.	-0.011	17.1
Cn1c(N=Nc2ccc(N3CCOCC3)cc2)[n+](C)c2ccccc21	14.0	0.9	71.4	0.56	0.284	100.4*
CO/N=C/c1c(-c2ccc(Cl)cc2)nc2cc(C)ccn12	12.8	0.9	22.9	-2.36	0.118	60.5*
COc1cnc(-c2ccccn2)nc1Sc1ccc(Cl)cc1	-3.0	1	2.9	-1.13	.	100.2*
CCCNC(=O)CC1C(=O)N(Cc2ccccc2)C(C)c2nc3ccccc3n21 (stereo not given)	0.0	1	5.4	-0.636	-0.913	-2.1
SMILES	Diaph inh CS	Diaphorase act	WT yeast gro inh	ROMK primary	Cl transport mod	L major viab
O=S(=O)(c1ccccc1)N1CCC(N2CCCCCC2)CC1	4.0	1	-3.1	-0.558	-0.723	1.7
COc1ccccc1Nc1nc(-c2sc(NC(=O)c3ccco3)nc2C)cs1	22.6	0.8	-2.9	.	-0.256	99.7*
CC1=NN(C(N)=S)C(=O)C1N=Nc1ccc(C)cc1C (stereo not given)	11.8	0.9	69.9*	0.456	20.8*	59.9*
Cc1nc2ccc(S(=O)(=O)N(C)CC(=O)Nc3ccccc3F)cc2s1	-0.9	1	2.7	1	0.00203	-3.8
CNC(=O)COC(=O)c1ccc(Cl)c(S(N)(=O)=O)c1	.	.	.	.	-0.283	.
CCOC(=O)N1CCN(CC(O)COC2CC(C)CC(C)(C)C2)CC1 (stereo not given)	1.1	1	33.1	.	0.356	92.6*
O=C(CN1CCc2ccccc21)NN1CC(=O)N(c2ccc(Cl)cc2)CC1=O	.	.	.	.	0.4	.
Cc1sc2nc(CN3CCOCC3)[nH]c(=S)c2c1C	72.8*	0.3	-16.8	8.62*	73.4*	-1.0
CCn1c(C(=O)N2CCc3ccccc3C2)cc2oc3ccccc3c21	0.0	1	78.4*	0.253	-0.0158	-4.7
COc1ccc(CCN2C(=O)c3[nH]nc(-c4ccccc4O)c3C2c2ccccc2)cc1OC (stereo not given)	9.5	0.9	-2.6	1.72	.	59.9*
COc1ccc(CCNC(=O)Cn2c(=O)[nH]c3ccsc3c2=O)cc1OC	4.7	1	-15.1	0.259	0.337	-11.6
Cc1ccc(F)cc1NC(=O)C12CC3CC(C1)CC(n1cnc([N+](=O)[O-])n1)(C3)C2	5.2	0.9	4.8	0.405	0.429	66.7*
Cc1cc2nc(Sc3c([N+](=O)[O-])nc(C)n3Cc3ccccc3)[nH]c2cc1C	1.9	1	27.8	.	-0.0505	93.1*
C[n+]1ccccc1N1CCN(c2ccccc2Cl)CC1	-1.9	1	12.4	.	0.895	48.4
OCCN1CCN(C(=S)c2ccc(Cl)c(Cl)c2)CC1	12.0	0.9	-16.0	.	0.432	84.9*
CCOc1cccc(CNc2ccc(O)cc2)c1OCc1ccc(Cl)cc1	44.2	0.6	17.7	.	0.0305	100.0*
COC(=O)CS(=O)(=O)c1cc(Br)cc2c1N(C(C)=O)CC2	17.7	0.8	16.2	.	-1.67	-3.7
Cc1c(Cl)cccc1NC(=O)CCC(=O)N/N=C/c1ccc[nH]1	4.7	1	-2.9	.	-0.0259	-8.6
Cn1c(-c2ccc(F)cc2)cnc1NCc1ccc(F)cc1	8.0	0.9	4.6	.	-0.0234	88.2*
CCCCOC(=O)Cn1c(=N)n(CCC)c2ccccc21	8.8	0.9	47.0	.	0.697	3.4
O=C(CCN1CCCCC1)Nc1ccccc1	-1.7	1	-2.0	-1.41	2.16	-2.6

Screens: PubChem BioAssay, several laboratories
